Assay results: ChEMBL document CHEMBL1128747, “Phosphinic acid analogues of GABA. 1. New potent and selective GABAB agonists” (J Med Chem, 1995); call rule not given here

How the values were obtained:
[1] = target: Mu-type opioid receptor (Homo sapiens) (UniProt P35372); assay: Inhibition of [3H]- naloxone binding to mu-opiate receptor at 10e-5 M
[2] = Inhibition of [3H]- 5-HT binding to 5-hydroxytryptamine 1 receptor at 10e-5 M
[3] = target: T1, GABA-A receptor; anion channel (Homo sapiens) (UniProt P14867+P47870+P18507+P28472+P48169+Q99928+Q9UN88+P34903+O00591+O14764+Q8N1C3+P18505+P78334+P47869+P31644+Q16445); assay: Inhibition of [3H]- flunitrazepam binding to GABA-A benzodiazepine receptor at 10e-5 M; type: protein-complex assay
[4] = target: Muscarinic acetylcholine receptor (Homo sapiens) (UniProt P20309+P08173+P11229+P08172+P08912); assay: Inhibition of [3H]CMD binding to muscarinic ACh receptor at 10e-5 M; type: protein assay
[5] = target: T2, Serotonin 2 (5-HT2) receptor (Homo sapiens) (UniProt P41595+P28223+P28335); assay: Inhibition of [3H]ketanserin binding to 5-hydroxytryptamine 2 receptor at 10e-5 M; type: protein assay
T2 sequence (P28223 whole entry, looked up): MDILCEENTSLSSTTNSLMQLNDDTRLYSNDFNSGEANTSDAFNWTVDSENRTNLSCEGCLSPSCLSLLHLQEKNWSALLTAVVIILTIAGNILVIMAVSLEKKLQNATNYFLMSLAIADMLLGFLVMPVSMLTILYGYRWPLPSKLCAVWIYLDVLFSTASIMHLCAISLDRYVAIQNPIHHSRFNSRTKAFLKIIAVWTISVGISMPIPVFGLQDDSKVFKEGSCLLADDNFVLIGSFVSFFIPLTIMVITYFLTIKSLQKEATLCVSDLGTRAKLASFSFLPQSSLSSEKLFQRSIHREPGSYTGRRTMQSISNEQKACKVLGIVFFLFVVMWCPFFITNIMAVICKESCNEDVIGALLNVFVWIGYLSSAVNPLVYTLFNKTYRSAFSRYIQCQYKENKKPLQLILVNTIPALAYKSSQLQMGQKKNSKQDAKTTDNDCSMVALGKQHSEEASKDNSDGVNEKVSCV
T2 sequence (P28335 whole entry, looked up): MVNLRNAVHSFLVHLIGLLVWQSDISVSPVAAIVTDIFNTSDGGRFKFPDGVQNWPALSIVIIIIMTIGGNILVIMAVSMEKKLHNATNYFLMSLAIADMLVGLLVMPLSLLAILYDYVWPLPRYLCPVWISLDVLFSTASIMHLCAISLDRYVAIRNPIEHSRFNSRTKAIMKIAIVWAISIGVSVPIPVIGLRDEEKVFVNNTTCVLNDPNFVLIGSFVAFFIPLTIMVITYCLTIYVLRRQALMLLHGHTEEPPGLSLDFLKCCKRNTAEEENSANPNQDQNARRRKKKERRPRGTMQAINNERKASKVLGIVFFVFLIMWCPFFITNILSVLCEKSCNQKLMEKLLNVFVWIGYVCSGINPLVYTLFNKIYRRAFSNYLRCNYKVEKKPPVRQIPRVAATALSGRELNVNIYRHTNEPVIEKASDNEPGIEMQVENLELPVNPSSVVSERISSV
T2 sequence (P41595 whole entry, looked up): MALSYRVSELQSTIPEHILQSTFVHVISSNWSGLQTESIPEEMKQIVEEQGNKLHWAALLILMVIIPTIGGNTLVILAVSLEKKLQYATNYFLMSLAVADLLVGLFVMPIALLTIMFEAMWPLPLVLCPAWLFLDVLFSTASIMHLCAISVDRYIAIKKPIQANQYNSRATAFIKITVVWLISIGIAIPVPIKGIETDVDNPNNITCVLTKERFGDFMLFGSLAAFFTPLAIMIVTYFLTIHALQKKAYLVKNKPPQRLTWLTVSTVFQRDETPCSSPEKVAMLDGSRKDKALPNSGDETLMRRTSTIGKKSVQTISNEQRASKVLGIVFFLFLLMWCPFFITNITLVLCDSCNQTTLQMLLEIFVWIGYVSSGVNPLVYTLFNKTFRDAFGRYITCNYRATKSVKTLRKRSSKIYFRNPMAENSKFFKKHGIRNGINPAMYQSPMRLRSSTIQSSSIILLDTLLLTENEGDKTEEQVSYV

Rattus norvegicus [6] = assay: Deterioration of rotarod performance of rats 0.5-1 hour after subcutaneous administration of compound; type: functional, organism-based
Outline: (§1)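 Male Sprague-Dawley rats (120-140 g), eight per dose. Compound is dissolved in water and given orally (5 mL/kg) or subcutaneously into the neck (2 mL/kg). Rats are pre-trained to stay 300 s on an 11 rpm, 6 cm cylinder. Time on the rod (maximum 300 s) is recorded at 0.5-1 h after sc or 1.5-2 h after po dosing. EC50 is the dose in µmol/kg at which 50% fall off within ≤150 s, estimated by Probit.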

[7] = target: T3, Adenosine receptor A1 (Homo sapiens) (UniProt P30542); assay: Inhibition of [3H]- N-6-CA binding to Adenosine A1 receptor at 10e-5 M
T3 sequence (whole entry): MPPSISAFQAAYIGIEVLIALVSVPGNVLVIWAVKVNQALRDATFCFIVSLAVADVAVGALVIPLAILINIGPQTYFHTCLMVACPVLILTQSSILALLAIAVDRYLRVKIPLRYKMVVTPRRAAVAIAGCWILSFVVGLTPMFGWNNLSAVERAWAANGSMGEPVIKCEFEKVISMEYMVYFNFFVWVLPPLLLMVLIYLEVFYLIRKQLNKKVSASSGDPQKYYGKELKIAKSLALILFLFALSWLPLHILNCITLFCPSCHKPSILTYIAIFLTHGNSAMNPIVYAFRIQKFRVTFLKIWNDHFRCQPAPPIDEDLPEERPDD

[8] = target: T4, Adrenergic receptor beta (Homo sapiens) (UniProt P08588+P07550+P13945); assay: Inhibition of [3H]- DHA binding to Beta adrenergic receptor at 10e-5 M; type: protein assay
GABA B receptor [9] = target: T5, GABA B receptor (Rattus norvegicus, UniProt O88871+Q9Z0U4); assay: (§2) Inhibition of [3H]CGP-27492 binding to Gamma-aminobutyric acid type B receptor of rat cortex
[10] = The compound was tested for blockade of the monosynaptic reflexes in the hemisected neonatal spinal cord; type: functional, Rattus norvegicus
[11] = target: Substance-P receptor (Homo sapiens) (UniProt P25103); assay: Inhibition of [3H]-substance P binding to Tachykinin receptor 1 at 10e-5 M
Substance-P receptor (Homo sapiens), sequence (P25103 whole entry): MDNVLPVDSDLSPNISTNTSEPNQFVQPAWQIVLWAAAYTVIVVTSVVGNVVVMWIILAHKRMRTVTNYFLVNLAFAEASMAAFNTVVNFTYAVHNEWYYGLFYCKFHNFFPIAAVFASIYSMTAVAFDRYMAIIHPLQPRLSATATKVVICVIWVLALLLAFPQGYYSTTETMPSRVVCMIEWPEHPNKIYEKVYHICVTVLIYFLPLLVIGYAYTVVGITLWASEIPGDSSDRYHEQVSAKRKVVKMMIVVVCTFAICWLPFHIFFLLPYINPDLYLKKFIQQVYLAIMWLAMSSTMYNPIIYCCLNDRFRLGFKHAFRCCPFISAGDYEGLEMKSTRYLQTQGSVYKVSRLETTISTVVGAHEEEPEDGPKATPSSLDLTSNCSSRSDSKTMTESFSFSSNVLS

[12] = target: Histamine H1 receptor (Homo sapiens) (UniProt P35367); assay: Inhibition of [3H]- doxepine binding to histamine 1 receptor at 10e-5 M
Histamine H1 receptor (Homo sapiens), sequence (P35367 whole entry): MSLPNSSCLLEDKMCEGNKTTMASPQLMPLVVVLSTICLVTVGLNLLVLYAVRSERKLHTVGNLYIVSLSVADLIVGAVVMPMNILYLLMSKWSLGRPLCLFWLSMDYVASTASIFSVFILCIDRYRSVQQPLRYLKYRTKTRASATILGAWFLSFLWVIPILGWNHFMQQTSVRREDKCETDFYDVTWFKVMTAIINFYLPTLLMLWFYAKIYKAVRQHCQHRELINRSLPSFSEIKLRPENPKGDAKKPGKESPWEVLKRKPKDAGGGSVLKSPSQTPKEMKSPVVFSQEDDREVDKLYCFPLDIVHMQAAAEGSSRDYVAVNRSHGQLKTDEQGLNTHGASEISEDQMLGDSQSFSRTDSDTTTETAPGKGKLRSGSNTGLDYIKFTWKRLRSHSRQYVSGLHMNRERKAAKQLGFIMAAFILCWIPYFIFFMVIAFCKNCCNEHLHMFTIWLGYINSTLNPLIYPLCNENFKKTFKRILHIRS

[13] = target: Adrenergic receptor alpha-1 (Homo sapiens) (UniProt P35348+P25100+P35368); assay: Inhibition [3H]- prazosin binding to Alpha-1 adrenergic receptor at 10e-5 M; type: protein assay
[14] = target: GABA-A receptor; anion channel; assay: Inhibition of [3H]muscimol binding to GABA-A receptor of rat cortex; type: tissue-based
GABA-B receptor [15] = target: T6, GABA-B receptor (Homo sapiens, UniProt O75899+Q9UBS5); assay: Inhibition of [3H]-baclofen binding to Gamma-aminobutyric acid type B receptor of cat cerebellum; type: tissue-based, Felis catus; details: target entry is the homologue from another species
T6 sequence (Q9UBS5 whole entry): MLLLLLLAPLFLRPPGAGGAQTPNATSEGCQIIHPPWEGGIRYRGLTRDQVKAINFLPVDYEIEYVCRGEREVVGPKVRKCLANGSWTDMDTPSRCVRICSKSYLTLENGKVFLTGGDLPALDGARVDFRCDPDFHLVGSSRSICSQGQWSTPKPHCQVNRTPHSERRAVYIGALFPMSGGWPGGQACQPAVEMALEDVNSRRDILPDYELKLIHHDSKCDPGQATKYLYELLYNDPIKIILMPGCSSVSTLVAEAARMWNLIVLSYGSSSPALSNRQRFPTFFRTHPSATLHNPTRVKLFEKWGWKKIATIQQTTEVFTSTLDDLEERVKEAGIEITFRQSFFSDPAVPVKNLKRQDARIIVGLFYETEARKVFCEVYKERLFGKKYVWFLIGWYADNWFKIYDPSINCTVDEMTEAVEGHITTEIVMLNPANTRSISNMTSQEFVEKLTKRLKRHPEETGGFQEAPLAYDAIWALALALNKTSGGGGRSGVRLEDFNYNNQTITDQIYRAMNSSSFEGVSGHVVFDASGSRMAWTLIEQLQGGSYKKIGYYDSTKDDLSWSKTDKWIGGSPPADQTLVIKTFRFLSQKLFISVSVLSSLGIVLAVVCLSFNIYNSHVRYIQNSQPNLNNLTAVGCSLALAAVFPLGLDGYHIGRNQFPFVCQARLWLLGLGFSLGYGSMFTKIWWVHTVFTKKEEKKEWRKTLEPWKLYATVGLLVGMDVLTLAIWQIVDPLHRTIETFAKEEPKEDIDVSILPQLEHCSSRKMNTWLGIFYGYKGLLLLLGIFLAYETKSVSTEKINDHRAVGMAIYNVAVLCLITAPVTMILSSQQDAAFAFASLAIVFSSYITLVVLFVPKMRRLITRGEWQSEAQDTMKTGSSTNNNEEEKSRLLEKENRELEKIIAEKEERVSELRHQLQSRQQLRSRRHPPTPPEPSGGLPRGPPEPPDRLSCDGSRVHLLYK
T6 sequence (O75899 whole entry): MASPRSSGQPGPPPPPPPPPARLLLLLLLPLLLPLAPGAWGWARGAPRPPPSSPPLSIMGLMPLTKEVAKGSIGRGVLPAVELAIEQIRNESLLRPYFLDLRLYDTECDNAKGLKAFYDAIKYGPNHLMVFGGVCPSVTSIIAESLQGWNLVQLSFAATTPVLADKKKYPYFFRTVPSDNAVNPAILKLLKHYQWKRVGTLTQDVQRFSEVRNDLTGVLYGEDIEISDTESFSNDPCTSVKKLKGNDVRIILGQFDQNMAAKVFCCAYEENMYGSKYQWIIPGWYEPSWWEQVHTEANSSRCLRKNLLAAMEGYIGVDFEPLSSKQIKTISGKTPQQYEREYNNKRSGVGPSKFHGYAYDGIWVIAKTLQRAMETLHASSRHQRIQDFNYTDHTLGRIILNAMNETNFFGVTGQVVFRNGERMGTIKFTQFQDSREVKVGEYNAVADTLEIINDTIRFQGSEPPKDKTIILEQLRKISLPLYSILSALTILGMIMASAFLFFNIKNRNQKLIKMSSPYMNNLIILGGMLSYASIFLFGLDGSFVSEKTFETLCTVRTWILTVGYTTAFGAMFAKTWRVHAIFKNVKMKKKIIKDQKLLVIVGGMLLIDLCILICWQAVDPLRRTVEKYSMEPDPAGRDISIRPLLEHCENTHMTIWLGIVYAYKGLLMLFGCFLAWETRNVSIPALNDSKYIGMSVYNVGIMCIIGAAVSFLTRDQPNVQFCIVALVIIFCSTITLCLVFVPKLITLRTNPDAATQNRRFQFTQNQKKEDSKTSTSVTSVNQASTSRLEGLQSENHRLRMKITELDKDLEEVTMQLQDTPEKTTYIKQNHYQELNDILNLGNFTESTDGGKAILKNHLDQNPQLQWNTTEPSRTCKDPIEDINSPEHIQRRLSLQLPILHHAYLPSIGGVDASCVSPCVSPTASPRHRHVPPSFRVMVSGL

[16] = target: T1, GABA-A receptor; anion channel (Homo sapiens); assay: Inhibition of [3H]- muscimol binding to Gamma-aminobutyric acid A (GABA-A) receptor at 10e-5 M; type: protein-complex assay
Rattus norvegicus [17] = species: Rattus norvegicus; assay: The compound was tested for inhibition of release of [3H]GABA from rat cortical slices after electrical stimulation.; type: functional
GABA B receptor [18] = target: T5, GABA B receptor; assay: as §2; remark: listed apart in the source
Outline: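 Displacement of [3H]CGP27492 from rat cerebral cortex membranes, in triplicate. Nonspecific binding defined with 10 µM (R)-(-)-baclofen. IC50 obtained by computer curve fitting to a single-site model.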

GABA-B receptor [19] = target: T6, GABA-B receptor; assay: Inhibition of [3H]baclofen binding to Gamma-aminobutyric acid type B receptor of cat cerebellum; type: tissue-based, Felis catus; details: target entry is the homologue from another species
Outline: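 Cat cerebellar synaptosomal membranes (200-300 µg protein), prepared by sucrose density gradient, lysis, freezing and repeated washes. […] Stopped by centrifugation and pellet counted. Run in triplicate. Nonspecific binding with 10 µM (R)-(-)-baclofen. IC50 from single-site curve fit.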

GABA-B receptor [20] = target: T6, GABA-B receptor; assay: Inhibition of [3H]CGP-27492 binding to cat Gamma-aminobutyric acid type B receptor; type: protein-complex assay, Felis catus; details: target entry is the homologue from another species
[21] = target: Serotonin 3 (5-HT3) receptor (Homo sapiens) (UniProt P46098+A5X5Y0+O95264+Q70Z44+Q8WXA8); assay: Inhibition of [3H]- BRL 43 694 binding to 5-hydroxytryptamine 3 receptor at 10e-5 M; type: protein-complex assay
[22] = target: T4, Adrenergic receptor beta (Homo sapiens); assay: Inhibition of [3H]- DHA binding to Beta adrenergic receptor; type: protein assay; details: concentration not given here
[23] = target: Adrenergic receptor alpha-2 (Homo sapiens) (UniProt P08913+P18825+P18089); assay: Inhibition of [3H]- clonidine binding to Alpha-2 adrenergic receptor at 10e-5 M; type: protein assay
Rattus norvegicus [24] = assay: Deterioration of rotarod performance of rats 1-2 hour after subcutaneous administration of compound; type: functional, organism-based
Rattus norvegicus [25] = assay: Deterioration of rotarod performance of rats 1.2 hour after subcutaneous administration of compound; type: functional, organism-based
Rattus norvegicus [26] = assay: Deterioration of rotarod performance of rats 1-2 hour after peroral administration of compound; type: functional, organism-based; outline: as §1
[27] = target: T2, Serotonin 2 (5-HT2) receptor (Homo sapiens); assay: Ketanserin binding to 5-hydroxytryptamine 2 receptor at 10e-5 M; type: protein assay
[28] = target: GABA-B receptor (Homo sapiens) (UniProt Q9UBS5+O75899); assay: Inhibition of [3H]baclofen binding to Gamma-aminobutyric acid type B receptor of cat cerebellum at 10e-5 M; type: tissue-based; details: Felis catus, target entry is the homologue from another species

Mu-type opioid receptor (Homo sapiens), sequence (P35372 whole entry): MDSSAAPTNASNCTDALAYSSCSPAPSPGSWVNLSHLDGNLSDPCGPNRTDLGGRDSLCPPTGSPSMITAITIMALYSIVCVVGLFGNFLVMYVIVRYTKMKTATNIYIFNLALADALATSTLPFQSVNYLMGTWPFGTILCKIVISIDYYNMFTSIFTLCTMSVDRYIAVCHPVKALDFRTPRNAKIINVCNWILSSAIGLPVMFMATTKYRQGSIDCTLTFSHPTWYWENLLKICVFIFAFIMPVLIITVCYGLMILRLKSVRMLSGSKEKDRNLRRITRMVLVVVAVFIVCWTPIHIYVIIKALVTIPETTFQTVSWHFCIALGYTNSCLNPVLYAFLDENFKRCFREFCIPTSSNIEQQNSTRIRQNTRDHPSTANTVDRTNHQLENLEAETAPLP

NCCC[PH](=O)O
inhibition [1]: 0% | inhibition [2]: 13% | inhibition [3]: 24% | inhibition [4]: 27% | inhibition [5]: 0% | EC50 (Rattus norvegicus [6]): > 813 µM/kg | inhibition [7]: 2% | inhibition [8]: 0% | IC50 (GABA B receptor [9]): 0.0054 µM | IC50 [10]: 60 µM | inhibition [11]: 9% | inhibition [12]: 0% | inhibition [13]: 16% | IC50 ([14]; read-out: IC50): 1.7 µM | IC50 (GABA-B receptor [15]): 0.0024 µM | inhibition [16]: 65% | IC50 (Rattus norvegicus [17]): 0.106 µM

NCCCP(=O)(O)CO
IC50 (GABA B receptor [18]): 1.05 µM

NCC(C[PH](=O)O)c1ccc(Cl)cc1 (centres undefined)
EC50 (Rattus norvegicus [6]): 19 µM/kg | IC50 (GABA-B receptor [19]): 0.039 µM

NCC(O)(C[PH](=O)O)c1ccc(Cl)cc1 (centres undefined)
IC50 (GABA B receptor [18]): 0.065 µM

CC(CCN)P(C)(=O)O (centres undefined)
IC50 (GABA-B receptor [20]): 0.166 µM | IC50 (GABA B receptor [18]): 0.14 µM

NCC(O)C[PH](=O)O (centres undefined)
IC50 (GABA-B receptor [15]): 0.018 µM

CCC(CCN)P(C)(=O)O (centres undefined)
IC50 (GABA B receptor [18]): 18.5 µM

CP(=O)(O)C[C@@H](O)CN
inhibition [1]: 0% | inhibition [2]: 7% | inhibition [21]: 0% | inhibition [3]: 0% | inhibition [4]: 0% | inhibition [5]: 36% | EC50 (Rattus norvegicus [6]): 2 µM/kg | inhibition [7]: 16% | IC50 [10]: 0.161 µM | inhibition [11]: 7% | inhibition [12]: 22% | inhibition [22]: 9% | inhibition [13]: 0% | inhibition [23]: 0% | inhibition [16]: 0% | IC50 (Rattus norvegicus [17]): 0.4 µM | IC50 (GABA B receptor [18]): 0.045 µM | EC50 (Rattus norvegicus [24]): 36 µM/kg

NC[C@H](CC(=O)O)c1ccc(Cl)cc1 [ARBACLOFEN]
EC50 (Rattus norvegicus [6]): 9 µM/kg | IC50 [10]: 0.325 µM | IC50 ([14]; read-out: IC50): 964 µM | IC50 (Rattus norvegicus [17]): 0.33 µM | EC50 (Rattus norvegicus [25]): 16 µM/kg

NCC(CC(=O)O)c1ccc(Cl)cc1 (racemic) [BACLOFEN]
EC50 (Rattus norvegicus [6]): 24 µM/kg | IC50 ([14]; read-out: IC50): 1050 µM | EC50 (Rattus norvegicus [24]): 52 µM/kg

CP(=O)(O)CC(O)CN (centres undefined)
IC50 (GABA-B receptor [20]): 0.029 µM | IC50 (GABA B receptor [18]): 0.077 µM

CP(=O)(O)C(O)CCN (centres undefined)
IC50 (GABA B receptor [18]): 1.16 µM

NCCCP(=O)(O)C(F)F
EC50 (Rattus norvegicus [6]): 22 µM/kg | IC50 (Rattus norvegicus [17]): 10.6 µM | IC50 (GABA B receptor [18]): 0.089 µM

NC[C@@H](CC(=O)O)c1ccc(Cl)cc1
EC50 (Rattus norvegicus [6]): > 200 µM/kg | IC50 ([14]; read-out: IC50): 1560 µM | IC50 (Rattus norvegicus [17]): 213 µM | EC50 (Rattus norvegicus [26]): > 200 µM/kg

NCC(C[PH](=O)O)c1ccc(F)cc1 (centres undefined)
IC50 (GABA-B receptor [19]): 0.36 µM

CP(=O)(O)C[C@H](O)CN
EC50 (Rattus norvegicus [6]): 13 µM/kg | IC50 [10]: 0.425 µM | IC50 (Rattus norvegicus [17]): 0.6 µM | IC50 (GABA B receptor [18]): 0.152 µM | EC50 (Rattus norvegicus [24]): 135 µM/kg

NCC(C[PH](=O)O)c1ccccc1 (centres undefined)
IC50 (GABA-B receptor [19]): 0.88 µM

NCCCP(=O)(O)O
IC50 (GABA B receptor [18]): 6.81 µM

CP(=O)(O)/C=C\CN
IC50 (GABA B receptor [18]): 16.6 µM

CP(=O)(O)/C=C/CN
IC50 (GABA B receptor [18]): 0.665 µM

CCP(=O)(O)CCCN
IC50 (GABA B receptor [9]): 1.98 µM | IC50 [14]: Not Active | IC50 (GABA-B receptor [15]): 1.35 µM

NCC(O)CP(=O)(O)C(F)F (centres undefined)
IC50 (GABA B receptor [18]): 0.213 µM

CP(=O)(O)CCCN
inhibition [1]: 0% | inhibition [2]: 46% | inhibition [21]: 0% | inhibition [3]: 0% | inhibition [4]: 0% | EC50 (Rattus norvegicus [6]): 2 µM/kg | inhibition [7]: 6% | IC50 [10]: 0.05 µM | inhibition [11]: 2% | inhibition [12]: 30% | inhibition [22]: 0% | inhibition [13]: 6% | IC50 [14]: Not Active | inhibition [23]: 9% | inhibition [16]: 0% | IC50 (Rattus norvegicus [17]): 0.45 µM | inhibition [27]: 0%

CP(=O)(O)C(CCN)C(F)(F)F (centres undefined)
IC50 (GABA B receptor [18]): 67.6 µM

NCCC(c1ccccc1)[PH](=O)O (centres undefined)
inhibition [28]: 10%
